# Measurements: ChEMBL document CHEMBL1145803, “Characterization of a series of 3-amino-2-phenylpropene derivatives as novel bovine chromaffin vesicular monoamine transporter inhibitors” (J Med Chem, 2003)
# Key:
# [1] = target: Synaptic vesicular amine transporter (Bos taurus) (UniProt Q27963); test: Km DA/Ki ratio was determined by different ghost preparations
# Outline: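 Ratio of Km for dopamine to Ki, each measured on the same ghost preparation in the dopamine uptake competitive-inhibition kinetics; used to normalize Km variation between ghost preparations.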
# [2] = target: Synaptic vesicular amine transporter (Bos taurus, UniProt Q27963); test: Inhibitory constant for dopamine uptake into resealed bovine chromaffin granule ghosts through the vesicular monoamine transporter
# Outline: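 Resealed bovine chromaffin granule ghosts (20 mM Tris phosphate, 100 mM KCl, 150 mM sucrose, 10 mM fumarate, 100 µg/mL catalase, no ascorbate, pH 7.0; Ficoll/sucrose purified) preincubated 10 min at 30 °C in 0.3 M sucrose, 10 mM HEPES, 5 mM Mg-ATP, 5 mM MgSO4, catalase. Inhibitor (0 or 200 µM) added 2 min, then DA at six concentrations. Pellet catecholamines by HPLC-EC; Ki from competitive inhibition fit.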
# Synaptic vesicular amine transporter, sequence (Q27963 whole entry): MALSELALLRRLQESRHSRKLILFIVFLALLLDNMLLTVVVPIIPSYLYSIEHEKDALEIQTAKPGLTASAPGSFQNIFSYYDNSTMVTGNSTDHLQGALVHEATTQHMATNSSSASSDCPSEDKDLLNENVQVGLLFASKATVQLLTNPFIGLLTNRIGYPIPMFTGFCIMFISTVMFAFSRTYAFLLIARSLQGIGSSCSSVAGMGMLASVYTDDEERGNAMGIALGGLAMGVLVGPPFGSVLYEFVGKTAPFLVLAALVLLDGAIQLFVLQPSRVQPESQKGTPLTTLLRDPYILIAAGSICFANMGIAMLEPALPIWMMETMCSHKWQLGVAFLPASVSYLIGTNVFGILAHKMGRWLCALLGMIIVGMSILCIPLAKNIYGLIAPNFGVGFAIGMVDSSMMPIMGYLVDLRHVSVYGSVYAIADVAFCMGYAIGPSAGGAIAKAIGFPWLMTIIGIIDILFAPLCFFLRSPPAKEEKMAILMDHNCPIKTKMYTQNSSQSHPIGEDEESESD
# Synaptic vesicular amine transporter (Bos taurus), sequence (Q27963 whole entry): as above
SMILES,Ratio [1],Ki [2]
C=C(CN)c1ccc(O)cc1,1.52,15.5 µM
C=C(CN)c1ccc(Cl)cc1,1.76,18 µM
C=C(CN(CC)CC)c1ccc(O)cc1,0.15,202 µM
C=C(c1ccccc1)C(C)N (configuration not stated),0.41,78.4 µM
C=C(c1ccc(O)cc1)C(C)N(CC)CC (configuration not stated),0.15,207 µM
C=C(CN)c1ccc(I)cc1,2.96,12.9 µM
C=C(CN)c1ccc(OC)cc1,0.33,102 µM
C=C(C[n+]1ccccc1)c1ccccc1,0.12,241 µM
C=C(CN)c1ccc(Br)cc1,1.79,17.7 µM
NC/C(=C\Br)c1ccc(O)cc1,0.46,50 µM
C=C(CN)c1cccc(O)c1,1.4,16.7 µM
C=C(CN)c1ccc(F)cc1,0.8,42.3 µM
C=C(CN)c1cccc(OC)c1,0.76,30.2 µM
C=C(CN)c1ccc(C)cc1,0.59,55.9 µM
C=C(CNC)c1ccc(O)cc1,0.39,93.7 µM
C=C(CN)c1ccccc1,0.57,40.3 µM
